Only some compounds are listed: those with a hit (about 4.8% of all), similar ones and a draw of the others.
ATG4B inhibitor = ATG4B protease inhibitors, primary screen, biochemical, fluorescence, uHTS; inhibition, % at 8.33 µM; ATG4B cleavage of LC3-PLA2, NBD-HPC fluorescence, 1 h; Cysteine protease ATG4B (Homo sapiens), Q9Y4P1; 0.51% of 340,000 active; AID 504462, 2011; in the data active = inhibition above about 40%
Target sequence (Q9Y4P1 whole entry, looked up): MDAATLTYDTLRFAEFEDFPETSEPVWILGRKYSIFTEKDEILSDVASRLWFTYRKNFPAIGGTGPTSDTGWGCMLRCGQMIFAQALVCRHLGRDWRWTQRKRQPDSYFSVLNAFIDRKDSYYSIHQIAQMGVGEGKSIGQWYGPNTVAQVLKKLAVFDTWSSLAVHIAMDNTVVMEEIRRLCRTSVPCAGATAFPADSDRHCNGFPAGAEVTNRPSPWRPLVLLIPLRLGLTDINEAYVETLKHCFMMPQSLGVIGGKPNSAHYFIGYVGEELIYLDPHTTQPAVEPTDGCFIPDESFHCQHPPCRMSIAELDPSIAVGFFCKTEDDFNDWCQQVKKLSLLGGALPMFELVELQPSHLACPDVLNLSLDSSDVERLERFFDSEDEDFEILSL
NALP3 yeast inh = NALP3 inflammasome inhibitors in reconstituted yeast, primary screen, luminescence, uHTS; inhibition, % at 10 µM; Yeast reconstituted NLRP3/ASC/caspase-1, beta-gal luminescence, 24 h; 0.39% of 330,000 active;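 active = inhibition of 50% or more; inactive = inhibition below 50%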;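 note: plate controls were induced DMSO wells for no effect and uninduced yeast grown without galactose for full effect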
NALP1 inh = NALP1 inflammasome inhibitors in reconstituted yeast, colorimetric, S. cerevisiae, triplicate retest; S. cerevisiae NALP1/ASC/caspase-1 growth, X-gal OD620, 72 h; inhibition, % at 10 µM; 0.61% of 280,000 active; AID 2071, 2009; in the data active = inhibition mostly above about 24%, no sharp cut-off; inactive = mostly below about 32%
Calb FLC = C. albicans growth inhibition with fluconazole, primary screen, CaCi-2 strain, Alamar Blue fluorescence | 0.57% of 300,000 active | growth inhibition, % (concentration not given with the values) | C. albicans CaCi-2 (fluconazole-resistant clinical isolate) + fluconazole, 48 h;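 active = growth inhibition above about 58% in most replicates, limit read from the data, passing the limit was not always enough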;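 note: all wells also contain fluconazole at 8 µg/ml as a sub-toxic cotreatment; 0% = median of DMSO wells and 100% = median of geldanamycin control wells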
ALR inh = inhibitors of human ALR sulfhydryl oxidase, primary screen, biochemical, H2O2 detection, HRP-luminol luminescence, single point. AID 485317, 2010. purified ALR, DTT oxidation. 3.8% of 290,000 active. inhibition, % (concentration not given with the values);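 active = mean replicate inhibition above about 79%, with every replicate also reaching it, limit read from the data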
Target sequence (P55789 whole entry, looked up): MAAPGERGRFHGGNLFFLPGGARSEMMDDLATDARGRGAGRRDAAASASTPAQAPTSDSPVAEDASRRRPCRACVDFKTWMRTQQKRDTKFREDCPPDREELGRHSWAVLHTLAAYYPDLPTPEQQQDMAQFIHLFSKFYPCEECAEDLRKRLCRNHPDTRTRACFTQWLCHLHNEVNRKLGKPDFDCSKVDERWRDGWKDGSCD
UCH37 DUB inh = inhibitors of human UCH37 deubiquitinase, primary screen, biochemical, Ub-AMC cleavage, fluorescence. Ubiquitin carboxyl-terminal hydrolase isozyme L5 (Homo sapiens), Q9Y5K5. purified proteasome/UCH37. inhibition, % (test concentration not listed). 0.33% of 330,000 active;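 active = mean inhibition over replicate wells above about 20%, limit read from the data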;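 note: 0% = compound-free wells with enzyme and 100% = wells lacking proteasome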
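Material: human UCH37 enzyme supplied as purified proteasome complex / Amount: 0.15 nM proteasome as dispensed / Buffer or medium: pH 7.4 Tris-HCl (50 mM) with ovalbumin, ATP-MgCl2, DTT / Times: preincubation 30 min, reaction 25 min, room temperature / Technique: AMC fluorescence from Ub-AMC cleavage, excitation 355 nm, emission 460 nm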
An asterisk follows results filed as active; nt = not tested or not shown.

SMILES	ATG4B inhibitor	NALP3 yeast inh	NALP1 inh	Calb FLC	ALR inh	UCH37 DUB inh
COc1cccc(N2C(=O)CC(N3CCc4ccccc43)C2=O)c1 (centres undefined)	-6.7	9.2	36.6	8.7	90.0*	0.7
O=C1NC(=S)SC1=Cc1ccccc1Cl	3.5	nt	nt	nt	nt	9.5
O=C(O)COc1ccc(C=NNc2nc(Nc3ccccc3)nc(N3CCCCC3)n2)cc1	nt	nt	nt	nt	nt	3.8
O=C(C[n+]1cccc(C=NO)c1)N1CCCCCC1	nt	nt	nt	nt	nt	1.3
COc1cc(OC)c(OC)cc1C=NNc1ncnc2c1[nH]c1ccccc12	nt	nt	nt	nt	nt	-16.2
Cn1c(N)c(C(=O)Nc2ccccc2F)sc1=S	-0.1	20.4	-6.6	0.1	99.2*	11.5
O=C(CN1C(=O)/C(=C/c2ccco2)SC1=S)Nc1ccc(O)c(C(=O)O)c1	30.7	3.9	0.6	1.6	18.3	10.9
COC(=O)c1c(NC(C)=O)sc(C(=O)Nc2ccccc2)c1C	-8.0	28.3	-1.3	2.5	-7.1	-1.3
CCc1noc(C)c1C(=O)Nc1cc(Cl)ccc1N1CCCC1	-0.4	12.6	nt	10.8	98.6*	4.3
C=CCOc1ccc(/C=C2\C(=N)N3N=C(S(=O)(=O)CC)SC3=NC2=O)cc1OC	20.7	20.4	-9.4	-4.7	17.1	21.4*
Nc1ccc(C23CC4CC(CC(O)(C4)C2)C3)cc1	-4.1	-6.6	3.7	32.9	nt	3.0
Cc1nn(Cc2ccc(Cl)cc2)c(Cl)c1C=NNC(=O)CNc1ccccc1F	nt	nt	nt	nt	nt	-0.9
NC(N)=NN=Cc1ccc(OCc2ccc(Cl)cc2Cl)cc1	nt	nt	nt	nt	nt	4.7
CC(C)C(=O)NC(c1ccc(Cl)cc1Cl)c1ccc2cccnc2c1O (centres undefined)	-1.3	19.8	-5.0	5.9	-2.2	-4.6
CCOc1cc(/C=N/n2c(C)nnc2C)ccc1O	-6.5	-25.8	-30.3	4.8	93.8*	nt
ON=CCc1[nH]c2ccccc2c1-c1ccccc1	nt	nt	nt	nt	nt	1.0
O=c1c2ccccc2nc(-c2ccco2)n1N=Cc1ccccc1O	nt	nt	nt	nt	nt	6.5
O=C1NN(c2ccccc2)C(=O)/C1=C\c1ccccc1	0.3	25.7	0.6	7.7	89.7*	1.9
CCOc1ccc(-c2nc(CSCC(=O)NC3CCCc4ccccc43)c(C)o2)cc1 (centres undefined)	23.9	8.5	18.2	-11.0	95.8*	-1.0
C[C@@H]1O[C@@H](Oc2c(-c3cc(O)c(O)c(O)c3)oc3cc(O)cc(O)c3c2=O)[C@H](O)[C@H](O)[C@H]1O	0.3	7.2	-12.1	-9.2	99.5*	8.0
NC(=S)NN=Cc1cn(-c2ccccc2)nc1-c1cccnc1	nt	nt	nt	nt	nt	3.9
Cc1cccc(N=C2C(=O)Nc3c(Cl)cccc32)c1	-0.7	15.7	-7.0	0.1	-3.1	3.0
N#CCC(=O)Nc1ccc(C(=O)OCC(=O)NC(=O)NCc2ccco2)cc1	-8.6	7.9	nt	nt	97.9*	-1.5
O=C(CSCc1ccccc1)Nc1cccc(C(=O)Nc2ccccc2C(=O)O)c1	4.0	11.1	-2.4	22.9	98.3*	-3.6
CC(=O)OCC(=O)Nc1ccc(SC(F)F)cc1	4.0	7.7	18.0	3.2	98.8*	-0.3
SMILES	ATG4B inhibitor	NALP3 yeast inh	NALP1 inh	Calb FLC	ALR inh	UCH37 DUB inh
COc1ccc(C2c3[nH]c4ccccc4c3CCN2CCCn2cccn2)c(C)c1C (centres undefined)	-5.1	13.7	51.0*	-1.2	-2.8	-112.0
Cc1nn(C)c(C)c1C=NN=C1CCC2C3CCc4cc(O)ccc4C3CCC12C (centres undefined)	nt	nt	nt	nt	nt	3.0
ON=C(c1ccc(Cl)cc1)C1CC1c1ccccc1 (centres undefined)	nt	nt	nt	nt	nt	4.9
COc1ccccc1/C=C1/C(=O)ON=C1C	-6.3	-15.5	-2.9	4.9	97.8*	-0.7
CC(CC(=O)Nc1cccc(Cl)c1Cl)=NNC(=O)C(=O)N1CCCC1	nt	nt	nt	nt	nt	0.3
Cc1ccc(SCC(=O)Nc2cc([N+](=O)[O-])ccc2O)cc1	3.6	15.6	-4.3	86.7*	8.2	3.9
FC(F)(F)c1cc(C(F)(F)F)c2ccc(NN=Cc3ccccc3)nc2n1	nt	nt	nt	nt	nt	6.8
CCN=c1scc(-c2cccs2)n1N=Cc1cc(OC)ccc1O	nt	nt	nt	nt	nt	7.4
CN(C)CCCN1c2ccccc2CCc2ccc(Cl)cc21	12.4	39.8	38.4	nt	67.0	1.3
Cc1cccc(-n2c(CCn3nc(C)c([N+](=O)[O-])c3C)n[nH]c2=S)c1	2.2	9.9	-2.4	16.6	91.9*	4.0
Cc1ccc(S(=O)(=O)N(C(=O)c2ccncc2)c2ccc(OC(=O)c3ccncc3)c3ccccc23)cc1	-7.6	4.2	48.1*	-12.0	-23.7	-2.2
O=C(NN=Cc1ccc(N2CCCCC2)o1)c1ccccc1	nt	nt	nt	nt	nt	6.9
Cc1ccccc1-c1nc(CS(=O)(=O)CC(=O)NCc2ccc3c(c2)OCO3)c(C)o1	4.7	-2.8	17.6	-6.4	-0.5	4.2
N#C/C(=C(/O)c1ccco1)c1nc2ccccc2[nH]1	0.1	10.0	13.8	78.9*	-6.5	2.4
CC(=O)Oc1ccc2c(=O)c(-c3nc4ccccc4s3)coc2c1	10.8	18.0	28.0*	89.5*	nt	-5.1
CC(=O)Oc1cc2cccc(OC(C)=O)c(=O)c2c(OC(C)=O)c1OC(C)=O	-25.6	23.8	-12.7	47.8	98.6*	11.8
COc1ccc(OC2C(=O)N(Cc3ccc(F)cc3)C2c2ccc(OC)c(OC)c2)cc1 (centres undefined)	2.4	12.9	-14.7	1.7	-5.3	1.7
Cc1cccc(NC(=S)NNC(=O)c2csc(C)c2)c1	-1.6	16.2	16.8	0.4	84.6*	0.7
Cc1cc(NN=Cc2ccc(Br)cc2)nc(-n2nc(C)cc2C)n1	nt	nt	nt	nt	nt	1.0
COc1ccc(CCN2C(=O)C3C4CC(C5C(C(=O)NN=Cc6ccc(Cl)cc6)=NOC45)C3C2=O)cc1OC (centres undefined)	nt	nt	nt	nt	nt	7.7
Cc1ccc(Nc2nc(NCc3ccco3)c3ccccc3n2)cc1	0.2	15.2	-4.5	91.6*	25.8	-55.0
Cc1cc2cc3c(cc2nc1SCC(=O)Nc1nc(C)c(C)s1)OCO3	12.9	-6.4	39.1	12.1	96.7*	1.0
O=C(O)c1cc(N/N=C/c2ccc(OCc3ccccc3)cc2)ccc1Cl	22.1	22.0	18.3	-6.9	96.6*	nt
COc1ccc(N(CC(=O)Nc2cc(Cl)ccc2OC)C2=NC3CS(=O)(=O)CC3S2)cc1 (centres undefined)	-10.2	16.3	8.5	-5.0	25.4	6.9
COC(=O)c1ccc(OCC(=O)Nc2ccsc2C(=O)OC)cc1	-2.8	17.3	1.5	0.7	-2.4	0.3

Source: PubChem BioAssay (several laboratories)
